Test results reported in PubChem BioAssay.
Activity calls are given as the source filed them. Cut-off read from the data, not from the text of the source, unless noted: active = inhibition above about 30%; inactive = the rest.

Assays:
[1] = HUVEC growth inhibition – cell-based, human, primary screen (AID 575;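 active = viability at or below 30% in both replicate assays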;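 note: 100% = median of untreated cell wells with 0.1% DMSO on each plate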); conditions: HUVEC proliferation, CellTiter-Glo luminescence, 72 h; at 10 µM; stronger effect = lower value
Outline: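 System: primary human umbilical vein endothelial cells; Quantity: 1250 endothelial cells in each well; Buffer or medium: supplemented EBM, 2% fetal bovine serum; Doses: one dose, 10 µM final, 0.1% DMSO; Incubation: 72 h compound incubation; Technique: ATP-based CellTiter-Glo luminescent read; Evaluation: percent of median DMSO-control luminescence; Controls: vehicle and MePR control wells.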

[2] = growth inhibitors of H69AR lung tumor, primary screen, human, duplicate replicates (AID 580;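 active = viability at or under a set limit in both replicates, limit being median viability minus 3 SD, cut at about 48% in these data, passing the limit was not always enough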;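 note: 100% = mean luminescence of untreated wells and 0% = no signal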); conditions: H69AR lung tumor cells viability, ATP luminescence, 72 h; at 10 µM; stronger effect = lower value
[3] = reversal of MRP1-mediated doxorubicin resistance, pilot screen, H69AR cells, doxorubicin co-treatment (AID 601;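 active = viability loss from added drug above about 55%, and viability with drug at most 40%, in both replicates, limit read from the data, passing the limit was not always enough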); conditions: CellTiter-Glo, 72 h, at 10 µM; for differential viability (reversal): stronger effect = higher value
[4] = 384-well plate pilot, post-Golgi transport modulator project, inhibition of yeast transport mutant growth (AID 636; in the data active = inhibition above about 31%); conditions: absorbance 615 nm, about 18 h, stronger effect = higher value
[5] = growth suppression of yeast trafficking mutant, preliminary HTS, modulators of trafficking downstream of Golgi apparatus project, 1536-format plate, OD 615 nm (AID 637); conditions: yeast transport mutant growth, absorbance 615 nm, 18 h; stronger effect = higher value
[6] = H69AR cells + 2 uM doxorubicin, measured here: viability with 2 uM doxorubicin, stronger effect = lower value
[7] = H69AR cells, compound alone cytotoxicity

Compound	viability [1]	viability [2]	differential viability (reversal) ([3]; H69AR cells + 2 uM doxorubicin)	viability [3, 6] [%]	viability [3, 7] [%]	inhibition [4]	inhibition [5]
O=C(Nc1nnc(CCN2CCCCC2)s1)C1CCCCC1	93.4% (inactive)	91.9% (inactive)	7.11% (inactive)	84.7	91.9	-5.73% (inactive)	4.76% (inactive)
CN(C)CCNC(=O)c1ccc(COCC(F)(F)F)cc1	104% (inactive)	84.6% (inactive)	1.1% (inactive)	83.5	84.6	-7.07% (inactive)	-3.65% (inactive)
COc1cc(OC)cc(-c2nc(N)n[nH]2)c1	97.8% (inactive)	103% (inactive)	5.86% (inactive)	97.3	103	-6.4% (inactive)	2.06% (inactive)
O=C(CCSc1nc(-c2ccco2)cc(C(F)(F)F)n1)NCCc1ccccc1	80.7% (inactive)	79% (inactive)	-15.4% (inactive)	94.4	79	-4.53% (inactive)	1.11% (inactive)
C=CCn1c(SCC(=O)NCC2CCCO2)nnc1C1CCCCC1 (stereo unspecified)	104% (inactive)	97.5% (inactive)	9.64% (inactive)	87.8	97.5	-6.88% (inactive)	-0.32% (inactive)
O=C1CC(C(=O)Nc2ccc(Br)cc2)C2(CCCC2)O1 (stereo unspecified)	109% (inactive)	101% (inactive)	8.19% (inactive)	93.1	101	-4% (inactive)	-1.75% (inactive)
Cn1c(=O)[nH]c(=O)c2c1nc(N1CCNCC1)n2Cc1cccc2ccccc12	85.5% (inactive)	88.8% (inactive)	2.38% (inactive)	86.4	88.8	-1.56% (inactive)	4.76% (inactive)
Cc1onc(-c2ccccc2)c1C(=O)N1CCCSC1=Nc1ccccc1	76.9% (inactive)	92.5% (inactive)	5.92% (inactive)	86.6	92.5	-4.55% (inactive)	0.63% (inactive)
CC1(C)CC(=O)C2=C(C1)N(Cc1ccco1)C(=O)C2(NC(=O)C1CCCCC1)C(F)(F)F (stereo unspecified)	88% (inactive)	92.1% (inactive)	10.7% (inactive)	81.3	92.1	-4.47% (inactive)	5.56% (inactive)
O=c1cc(CSc2nnc(COc3ccc(Cl)cc3)o2)c2ccccc2[nH]1	86.8% (inactive)	90.2% (inactive)	-2.67% (inactive)	92.9	90.2	-2.11% (inactive)	-6.67% (inactive)
Cn1c(=O)c(=O)n(C)c2cc(S(=O)(=O)Nc3ccc4c(c3)OCCO4)ccc21	99.5% (inactive)	94.9% (inactive)	6.65% (inactive)	88.2	94.9	-0.67% (inactive)	8.41% (inactive)
COC(=O)c1ccccc1NC(=O)N1CCCC1	108% (inactive)	103% (inactive)	13.2% (inactive)	90.1	103	-3.2% (inactive)	-5.56% (inactive)
COc1ccccc1Cn1c(-c2ccco2)nc2nc3ccccc3nc21	52.5% (inactive)	59.9% (inactive)	7.3% (inactive)	52.6	59.9	-6.93% (inactive)	8.41% (inactive)
O=C(c1ccc(-c2ccccc2)cc1)N1CCC(C(=O)N2CCCC2)CC1	97.3% (inactive)	104% (inactive)	12.4% (inactive)	91.4	104	-6.67% (inactive)	5.71% (inactive)
Cc1nnc(SCC(=O)Nc2nccs2)s1	95.7% (inactive)	93% (inactive)	1.75% (inactive)	91.3	93	-6.67% (inactive)	-2.22% (inactive)
Cc1ccc(N2CC(C(=O)Nc3ccc4c(c3)OCO4)CC2=O)cc1 (stereo unspecified)	101% (inactive)	99.6% (inactive)	12% (inactive)	87.6	99.6	-3.25% (inactive)	-0.79% (inactive)
Cc1ccc(Nc2nnns2)cc1C	84.6% (inactive)	99.8% (inactive)	10.1% (inactive)	89.7	99.8	-1.04% (inactive)	-3.02% (inactive)
COc1ccc(/C(O)=C2/C(=O)C(=O)N(Cc3cccnc3)C2c2ccncc2)cc1F (stereo unspecified)	111% (inactive)	97.4% (inactive)	3.08% (inactive)	94.3	97.4	-6.62% (inactive)	0.16% (inactive)
COc1cccc(OC)c1OCCCSc1nc(C)cc(=O)[nH]1	107% (inactive)	91.1% (inactive)	-5.15% (inactive)	96.2	91.1	-4% (inactive)	-5.56% (inactive)

Compound	viability [1]	viability [2]	differential viability (reversal) ([3]; H69AR cells + 2 uM doxorubicin)	viability [3, 6] [%]	viability [3, 7] [%]	inhibition [4]	inhibition [5]
CC1(C)NC(=O)N(CN2C(=O)NC(C)(C)C2=O)C1=O	99.6% (inactive)	102% (inactive)	11.1% (inactive)	90.8	102	-3.33% (inactive)	-1.11% (inactive)
COc1ccccc1-c1c(C)nn2c(C)c(C(C)=O)cnc12	111% (inactive)	94.3% (inactive)	10.3% (inactive)	84	94.3	-6.1% (inactive)	1.27% (inactive)
O=C(COc1ccccc1Cl)N1CCCC1	105% (inactive)	91.9% (inactive)	-0.435% (inactive)	92.3	91.9	2.24% (inactive)	-4.6% (inactive)
Cc1cc(=O)[nH]c2c1cnn2Cc1ccccc1	116% (inactive)	98.9% (inactive)	5.01% (inactive)	93.9	98.9	-1.97% (inactive)	-3.33% (inactive)
CC(Sc1nnc(-c2cc3ccccc3o2)n1-c1ccccc1)C(=O)O (stereo unspecified)	90.9% (inactive)	95.1% (inactive)	1.61% (inactive)	93.5	95.1	-5.84% (inactive)	2.38% (inactive)
O=C(COc1ccc(Cl)cc1)Nc1ncccn1	106% (inactive)	107% (inactive)	14.6% (inactive)	92.6	107	-1.05% (inactive)	4.13% (inactive)
Cc1cccc2c1nc(-c1ccccc1)n1cnnc21	92.3% (inactive)	86.7% (inactive)	-8.59% (inactive)	95.3	86.7	1.2% (inactive)	-6.19% (inactive)
CCCOc1ccc(N2C(=O)CC(SCCN)C2=O)cc1 (stereo unspecified)	88.2% (inactive)	108% (inactive)	8.12% (inactive)	100	108	-5.47% (inactive)	-3.02% (inactive)
COc1nc2ccc(C)cc2cc1-c1noc(-c2cccnc2)n1	103% (inactive)	104% (inactive)	11.8% (inactive)	91.9	104	-2.37% (inactive)	-2.54% (inactive)
COC(=O)Cn1c(=O)c2c(nc(Br)n2CC(=O)OC)n(C)c1=O	91.6% (inactive)	86.5% (inactive)	6.83% (inactive)	79.7	86.5	-4.53% (inactive)	-0.79% (inactive)
O=C(NC12CC3CC(CC(C3)C1)C2)N1CCN(C(=O)C2CCCO2)CC1 (stereo unspecified)	111% (inactive)	95.6% (inactive)	11.2% (inactive)	84.4	95.6	-7.07% (inactive)	5.24% (inactive)
Nc1nc(C(=O)N2CCOCC2)nn1S(=O)(=O)c1ccc(Cl)cc1	99.1% (inactive)	95.2% (inactive)	-1.83% (inactive)	97	95.2	-1.3% (inactive)	-0.95% (inactive)
CCc1c(C(=O)NCCc2ccc(OC)c(OC)c2)[nH]c(C)c1C(C)=O	98.6% (inactive)	87% (inactive)	4.88% (inactive)	82.1	87	-5.2% (inactive)	3.97% (inactive)
Cc1ccc(-c2nn3c(C)nnc3s2)cc1N	83.5% (inactive)	94.7% (inactive)	16.5% (inactive)	78.2	94.7	-7.47% (inactive)	3.33% (inactive)
COc1ccc(C2C3=C(OC(C)=O)c4ccccc4C3=Nc3c2c(=O)n(C)c(=O)n3C)cc1 (stereo unspecified)	65.4% (inactive)	74.1% (inactive)	0.425% (inactive)	73.7	74.1	-4% (inactive)	0.79% (inactive)
COc1ccc2c(c1)c1c(n2C(C)=O)C(OC(C)=O)=NCC1	92.4% (inactive)	87.4% (inactive)	-0.05% (inactive)	87.5	87.4	-5.39% (inactive)	5.71% (inactive)
CC1CC(=O)c2cnc(NCC3CCCO3)nc2C1 (stereo unspecified)	103% (inactive)	87.3% (inactive)	4.31% (inactive)	83	87.3	-6.8% (inactive)	6.03% (inactive)
Cc1nc(SCC(=O)CC(=O)OC(C)C)c(C#N)c(C)c1C	99.8% (inactive)	95% (inactive)	6.36% (inactive)	88.7	95	-2.8% (inactive)	3.33% (inactive)
O=S1(=O)C=CC(Nc2cccc(Cl)c2)C1 (stereo unspecified)	76.3% (inactive)	65.7% (inactive)	-0.23% (inactive)	65.9	65.7	-3.68% (inactive)	4.29% (inactive)
